KCNQ1 block: inhibitors of human KCNQ1 channel, primary screen, cell-based, thallium flux, high-throughput | Potassium voltage-gated channel subfamily KQT member 1 (Homo sapiens), P51787 | CHO-K1 KCNQ1, FluxOR thallium flux fluorescence; stronger effect = higher value | B-score at 10 µM | actives 1.3% (n = 310,000) | AID 2642, 2010;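 active means compounds whose thallium flux B-score, printed positive for inhibition, exceeds three library SD while starting fluorescence stays within three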;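 further: channel opened by potassium depolarization with thallium stimulus after 20 min compound exposure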
KCNK3 block: human KCNK3 channel inhibitors, primary screen, CHO cells, FluxOR thallium flux, B-score. FluxOR fluorescence; stronger effect = lower value. Potassium channel subfamily K member 3 (Homo sapiens), O14649. AID 602410, 2012. actives 0.84% (n = 340,000). B-score at 10 µM;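 active means B-score under library mean minus 4 SD, starting fluorescence ratio at most library mean plus 5 SD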;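 further: more negative B-score means stronger inhibition of thallium flux through KCNK3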
KCNK9 block: KCNK9 potassium channel inhibitors, primary screen, HEK293 cells, thallium flux | Potassium channel subfamily K member 9 (Homo sapiens), Q9NPC2 | FluxOR thallium flux fluorescence; stronger effect = lower value | B-score at 10 µM | actives 1.2% (n = 310,000) | AID 488922, 2010;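 active means ratio B-score over 3 SD below the library mean, with starting fluorescence within 5 SD of its mean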;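 further: negative B-score means less thallium flux so channel inhibition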
Target sequence (Q9NPC2 whole entry, looked up): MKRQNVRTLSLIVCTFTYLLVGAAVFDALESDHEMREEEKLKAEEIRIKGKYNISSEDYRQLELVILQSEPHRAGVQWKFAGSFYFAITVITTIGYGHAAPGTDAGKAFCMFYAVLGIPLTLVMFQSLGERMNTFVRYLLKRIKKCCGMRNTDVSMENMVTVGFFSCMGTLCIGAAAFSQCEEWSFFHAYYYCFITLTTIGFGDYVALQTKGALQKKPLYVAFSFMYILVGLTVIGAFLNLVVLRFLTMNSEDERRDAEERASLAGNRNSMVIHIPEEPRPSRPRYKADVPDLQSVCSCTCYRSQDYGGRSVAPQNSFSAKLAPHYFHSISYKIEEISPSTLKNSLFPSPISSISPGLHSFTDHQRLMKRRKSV
KCNQ1 pot: potentiators or activators of KCNQ1 channel, primary screen, cell-based, thallium flux, high-throughput. AID 2648, 2010. actives 0.35% (n = 310,000). B-score at 10 µM. CHO-K1 KCNQ1, thallium flux FluxOR fluorescence; stronger effect = higher value;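 active means fluorescence ratio B-score, a plate-corrected score, at least three library SD, with initial intensity B-score within 5 SD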
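Assay system: CHO-K1 cells stably expressing KCNQ1. Medium: assay buffer for compound exposure, DMSO matched across wells. Timing: 37 °C overnight plating, 90-min dark dye load, 20-min compound pretreatment. Signal: kinetic FluxOR fluorescence, 10 s baseline plus 110 s post-stimulus.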
PHOSPHO1 block: PubChem AID 1565 | Phosphoethanolamine/phosphocholine phosphatase (Homo sapiens), Q8TCT1 | recombinant PHOSPHO1, absorbance phosphatase assay | inhibition, % at 13.3 µM | actives 1.1% (n = 290,000); in the data active means inhibition above about 60%
Target sequence (Q8TCT1 whole entry, looked up): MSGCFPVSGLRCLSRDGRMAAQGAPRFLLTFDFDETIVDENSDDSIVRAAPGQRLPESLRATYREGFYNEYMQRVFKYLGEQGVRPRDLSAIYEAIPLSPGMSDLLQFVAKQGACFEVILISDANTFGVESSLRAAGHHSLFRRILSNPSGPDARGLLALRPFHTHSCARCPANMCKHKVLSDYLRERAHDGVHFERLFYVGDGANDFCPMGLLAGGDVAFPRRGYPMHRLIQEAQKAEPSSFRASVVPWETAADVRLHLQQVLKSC
hERG rescue: hERG rescue from dofetilide block, primary screen, cell-based, CHO-hERG, FluxOR thallium flux, dofetilide IC70; Voltage-gated inwardly rectifying potassium channel KCNH2 (Homo sapiens), Q12809; dofetilide IC70 present; activation (rescue from dofetilide block), less the hit threshold, % at 10 µM; actives 0.51% (n = 310,000); AID 1511, 2009;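 active means activation above the mean of controls blocked by dofetilide plus 5 SD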;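 further: thallium influx through hERG after potassium depolarization seen as dye fluorescence rise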
KCNK9 block conf: KCNK9 potassium channel inhibitors, confirmation, HEK293 cells, thallium flux, duplicate; shares compounds with KCNK9 block; FluxOR thallium flux fluorescence; AID 492992, 2010; inhibition, % at 10 µM; actives 43% (n = 4,900);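 active means thallium signal inhibited by more than 5 SD of the compound-free buffer control wells, on both duplicate plates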
Kir21 sel: mouse Kir2.1 channel inhibition, confirmation, selectivity assay for KCNK9 modulator project, cell-based, HEK293, thallium flux; shares compounds with KCNK9 block; Kir2.1 cells, FluxOR thallium flux fluorescence; inhibition, % at 10 µM; actives 4% (n = 4,900); AID 492993, 2010;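 active means thallium signal drop more than 5 SD beyond the mean of the no-compound control wells, seen in both duplicate plates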;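 further: signal is fluorescence rise after thallium addition divided by baseline fluorescence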
KCNK9 uninduced: thallium flux in non-induced HEK293 cells, confirmation, counter-screen for KCNK9 inhibitor project, cell-based, second counter screen, non-induced KCNK9-HEK293. shares compounds with KCNK9 block. FluxOR thallium flux. inhibition, % at 10 µM. actives 40% (n = 4,900). AID 492997, 2010;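 active means thallium signal drop beyond 5 SD of the untreated control mean, on both duplicate plates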
A number is an active result; n = inactive; x = not tested or not shown. Only some compounds are listed: those with a hit (about 4% of all), similar ones and a draw of the others.

SMILES	KCNQ1 block	KCNK3 block	KCNK9 block	KCNQ1 pot	PHOSPHO1 block	hERG rescue	KCNK9 block conf	Kir21 sel	KCNK9 uninduced
COc1ccc(/C=N/NC(=O)c2ccn[nH]2)cc1COc1ccc(F)cc1	n	n	n	n	n	n	x	x	x
CCN(CC)C(=O)Cn1cc(C(=O)C(=O)N2CCN(c3ccccc3)CC2)c2ccccc21	n	n	n	n	n	n	x	x	x
CCCCCCCC[n+]1cccc2c3ccccc3ccc21	9	n	-14	n	n	n	62%	86%	n
Cc1cccc(N2CCN(Cc3nc(-c4ccc(F)cc4F)oc3C)CC2)n1	n	n	n	n	n	n	n	n	n
Cc1cc(C)n(-c2nnc(C)n2/N=C/c2cc(Br)ccc2OCc2ccccc2)n1	n	n	-8.6	n	n	n	41%	n	n
CCc1ccc2oc(=O)cc(CN(C)Cc3ccccc3)c2c1	n	n	n	n	n	n	x	x	x
CCCC(=O)O[C@]1(C(=O)CO)CC[C@H]2[C@@H]3CCC4=CC(=O)CC[C@]4(C)[C@H]3[C@@H](O)C[C@@]21C	n	n	n	n	n	n	x	x	x
CN1CCN(C2=C(Cl)C(=O)C(c3cnc(N4CCCCC4)s3)=C(Cl)C2=O)CC1	16	n	-17.1	n	n	n	n	n	38.5%
CCOC(=O)C1CCN(CCCSc2ccc(Cl)cc2)CC1	n	n	n	n	n	n	n	n	n
COc1ccc(CCNC(=O)c2c([S-])n(-c3ccc(C)cc3)c3cccc[n+]23)cc1	n	n	n	n	n	n	n	n	n
Cc1c(Cl)cccc1NC(=S)N1CCCN(Cc2ccccc2F)C1	n	n	n	n	n	n	x	x	x
CC1Cc2ccccc2N1S(=O)(=O)c1cccc(C(=O)NCCCO)c1 (configuration not stated)	n	n	n	n	n	n	x	x	x
Cc1ccccc1Cn1ccc(-c2ccc(Cl)cc2)c(C#N)c1=O	n	n	n	n	n	n	x	x	x
COc1cc(NCc2ccccc2)c2ncn(Cc3ccccc3)c2c1	x	n	x	x	x	x	x	x	x
CCN(CC)S(=O)(=O)c1cc(OC)ccc1N=Nc1ccc(O)c2ncccc12	n	n	n	n	n	17	n	n	n
COc1ccc(-c2csc(Nc3ncccc3C)n2)cc1	n	n	n	n	n	n	n	n	n
Cc1cccc(NS(=O)(=O)c2c(C)noc2C)c1	n	n	n	n	n	n	x	x	x
Brc1ccccc1-c1nnc2sc(-c3ccc4c(c3)OCCO4)nn12	n	n	n	n	n	n	x	x	x
Cc1cccc(COC(=O)CCCNC(=O)c2ccc(Cl)cc2)c1	x	n	x	x	x	x	x	x	x
Cc1cc(Cl)ccc1OCC(=O)NCCCCc1ccccc1	n	n	n	n	n	n	x	x	x
Cc1ccc(S(=O)(=O)Oc2ccc(/C=C3\C(=N)N4N=C(S(C)(=O)=O)SC4=NC3=O)cc2)cc1	n	n	n	n	n	n	n	n	n
Cc1ccc(CCc2nnc(SCC(=O)Nc3cccc(Cl)c3)n2-c2ccccc2)o1	n	n	n	n	n	n	n	n	n
O=C1c2cccc(OCc3ccc(F)cc3)c2CCN1Cc1ccccc1	n	n	-11	n	n	n	70%	n	48%
CC1SCC(NC(=O)c2cccc(Cl)c2)CS1 (configuration not stated)	n	n	-10	n	n	n	44.0%	n	26.5%
COc1ccccc1CNC(=O)c1ccccc1OCc1ccc(F)cc1	n	n	-8.8	n	n	n	70%	39%	28%
SMILES	KCNQ1 block	KCNK3 block	KCNK9 block	KCNQ1 pot	PHOSPHO1 block	hERG rescue	KCNK9 block conf	Kir21 sel	KCNK9 uninduced
O=C1C2C3C=CC(C3=C(c3ccccc3)c3ccccc3)C2C(=O)N1Cc1ccccc1 (configuration not stated)	n	n	n	n	n	n	x	x	x
COC(=O)c1sccc1NC(=S)N1CCC(C)CC1	n	n	n	n	n	n	x	x	x
CC(C(=O)Nc1ccc(C#N)cc1)N(C)Cc1cccs1 (configuration not stated)	n	n	n	n	n	n	x	x	x
CC(C)(C)n1nnnc1C(c1ccc(Cl)cc1)N(Cc1cccnc1)Cc1ccco1 (configuration not stated)	6	-10.1	-14.4	n	n	n	52.0%	n	39.0%
COc1cc2c(cc1NC(=O)COC(=O)C(CCSC)NC(=O)c1ccccc1Cl)oc1ccccc12 (configuration not stated)	n	n	n	n	n	n	x	x	x
C/C(=N\NC(=O)CNC(=O)c1ccc(Br)cc1)c1ccco1	n	n	n	n	n	n	x	x	x
S=C(NCCc1ccccc1)N1CCN(Cc2ccc(Cl)c(Cl)c2)CC1	n	n	n	n	n	n	n	n	25%
C=CCNC(=S)N(C1CCCCC1)C1CCCCC1	n	n	n	n	n	n	x	x	x
Cc1nn2c(N3CCCC3)cc(C(C)C)nc2c1-c1ccccc1	n	n	-8.3	n	n	n	58%	n	45%
CCCCn1c(SCc2cccc([N+](=O)[O-])c2)nc2ccsc2c1=O	6	n	-16	n	n	n	80%	n	38%
O=C(NCCNc1ccc([N+](=O)[O-])cc1C(F)(F)F)c1ccccc1	n	n	n	n	n	n	n	n	n
CCC1SC2=NC(C)=C(C(=O)OCC(C)C)C(/C=C/c3ccccc3OC)N2C1=O (configuration not stated)	n	n	n	n	n	n	32%	n	47%
Cc1cccc(CSCCNC(=O)COc2ccc(Cl)cc2)c1	n	n	n	n	n	n	x	x	x
O=C(N/N=C/c1ccccc1O)C1CC(=O)N(c2ccc(Cl)cc2)C1 (configuration not stated)	n	n	n	n	n	n	x	x	x
Cc1ccc2c(c1)C(=O)C(=O)N2CC(=O)Nc1ccc(N2CCOCC2)cc1	n	n	n	n	n	n	x	x	x

Bioassay records as filed in PubChem.
